Screens (PubChem)
MrgX1 allo act – positive allosteric modulators of MrgX1, primary screen, HEK293 cells, Fluo-4 calcium flux | Mas-related G-protein coupled receptor member X1 (Homo sapiens), Q96LB2 | FDSS; stronger effect = higher value | B-score at 10 µM | 310,000 compounds, 0.63% hits;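 active = plate-corrected calcium response at least 3 library SD above typical, normal starting fluorescence, not activating the receptor alone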;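 also: compound read alongside a low EC10 to EC30 dose of BAM8-22 agonist; peak minus trough fluorescence over baseline measured at the second addition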
Target sequence (Q96LB2 whole entry, looked up): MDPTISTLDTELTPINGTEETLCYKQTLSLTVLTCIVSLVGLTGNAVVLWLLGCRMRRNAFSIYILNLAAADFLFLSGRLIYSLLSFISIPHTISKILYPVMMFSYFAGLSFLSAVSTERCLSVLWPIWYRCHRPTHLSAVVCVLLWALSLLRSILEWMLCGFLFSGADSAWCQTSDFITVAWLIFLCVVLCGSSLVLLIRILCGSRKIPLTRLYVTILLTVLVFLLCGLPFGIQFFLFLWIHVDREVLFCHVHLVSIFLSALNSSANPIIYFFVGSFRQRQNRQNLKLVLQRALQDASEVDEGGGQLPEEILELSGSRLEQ
RGS4 pot – RGS4 potentiators or activators, primary screen, cell-based, HEK293 M3R inducible RGS4, calcium flux. carbachol calcium flux Fluo4; stronger effect = lower value. B-score at 10 µM. 310,000 compounds, 0.92% hits. AID 463111, 2010;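 active = B-score of the integrated calcium signal more than 4 SD below the library mean, with starting fluorescence not abnormally high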;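 also: negative B-score means reduced calcium response which marks RGS4 activation or potentiation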
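Reagent: ECmax carbachol challenge; Test system: M3R-expressing HEK293 line, RGS4 induced by doxycycline; Schedule: overnight RGS4 induction, 30 min dye load 37 °C, 20 min compound RT; Detection: calcium dye Fluo4 fluorescence; Read-out: Agonist-evoked peak-minus-minimum fluorescence over baseline, integrated ratio, B score.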
RGS4 inh – RGS4 inhibitors, primary screen, cell-based, HEK293 M3R inducible RGS4, calcium flux; AID 463165, 2010; Regulator of G-protein signaling 4 (Homo sapiens), P49798; 310,000 compounds, 0.45% hits; B-score at 10 µM; Fluo-4 calcium flux; stronger effect = higher value; triggered by carbachol at its EC20;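 active = B-score, a plate-corrected calcium signal, over three deviations above library mean, with baseline fluorescence within five deviations of library mean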;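 also: RGS4 expression induced by doxycycline in cells with stable M3 receptor; B-score is computed from the integrated fluorescence ratio over baseline after carbachol; higher B-score means a larger calcium signal and so more RGS4 inhibition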
Target sequence (P49798 whole entry, looked up): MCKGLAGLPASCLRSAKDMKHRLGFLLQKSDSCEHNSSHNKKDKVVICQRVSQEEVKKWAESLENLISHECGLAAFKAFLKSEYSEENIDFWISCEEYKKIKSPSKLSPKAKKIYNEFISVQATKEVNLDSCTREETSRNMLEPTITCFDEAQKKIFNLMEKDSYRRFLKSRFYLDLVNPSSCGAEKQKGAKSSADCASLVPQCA
MrgX1 antag – antagonists of human MrgX1 receptor, primary screen, HEK293 cells, Fluo-4 calcium flux; Mas-related G-protein coupled receptor member X1 (Homo sapiens), Q96LB2; BAM8-22 antagonism; stronger effect = lower value; B-score at 10 µM; 310,000 compounds, 1.3% hits; AID 588676, 2011;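 active = calcium-response B-score plate-corrected more than 3 library SD below zero, starting fluorescence within 5 deviations, no agonist response on first addition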;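 also: peak minus trough fluorescence over baseline after final BAM8-22 challenge near maximal dose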
MrgX1 agonist – agonists of human MrgX1 receptor, primary screen, HEK293 cells, Fluo-4 calcium flux; Mas-related G-protein coupled receptor member X1 (Homo sapiens), Q96LB2; Fluo-4 calcium fluorescence, agonist mode; stronger effect = higher value; B-score at 10 µM; 310,000 compounds, 0.44% hits;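 active = calcium response B-score plate-corrected fluorescence ratio at least 3 library SD, with starting fluorescence B-score inside 5 SD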
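Assay system: stable human MrgX1 HEK293 cell line. Quantity: 15,000 cells per well. Schedule: cells plated overnight, dye loaded 0.5 h 37 °C, 0.5 h room temperature. Detection: Fluo-4 NW calcium-flux fluorescence, kinetic read. Read-out basis: peak-minus-minimum fluorescence over baseline, converted to B scores. Control set: positive and negative control wells on each plate.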
RGS4 activ val – reduced carbachol calcium response, RGS4-induced M3R cells, confirmation, RGS4 activator project, cell-based, HEK293 M3R/RGS4 inducible, calcium flux, duplicate; shares compounds with RGS4 pot; carbachol calcium flux Fluo4; inhibition, % at 10 µM; 1,100 compounds, 89% hits; AID 602282, 2012;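 active = inhibition above 3 SD of the buffer control wells, cut at about 41% in these data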;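 also: signal is the integrated peak-minus-minimum Fluo4 fluorescence over baseline ratio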
M3R Ca counter – RGS4 activator counter-screen hit in non-induced cells. shares compounds with RGS4 pot. HEK293 M3R non-induced RGS4, Fluo4 calcium flux; after carbachol challenge at its EC90. inhibition, % at 10 µM. 1,100 compounds, 82% hits;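 active = inhibition exceeding 3 SD of buffer-only control wells, cut at about 26% in these data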;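 also: percent drop in integrated peak-minus-baseline over baseline Fluo4 ratio after carbachol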
Of the large screens only hits and unclear results are named; the others gave an inactive call (follow-up assays come after a bar, where shown). Sampled rows, rich in hits. Any-hit rate of the full collection: about 3.5%.

CC(C)CC(NC(=O)c1ccc(Cl)cc1)C(=O)OCC(=O)c1ccc2c(c1)NC(=O)CO2 (stereo not drawn)	RGS4 pot -12 | RGS4 activ val 90 | M3R Ca counter 80
CC[n+]1c(/C=C/Nc2ccccc2)sc2ccccc21	none
Cc1c(C(=O)NCc2cccnc2)oc2ccc(S(=O)(=O)N3CCC4(CC3)OCCO4)cc12	none
O=C(COC(=O)c1cc(S(=O)(=O)N2CCOCC2)ccc1O)NCCc1ccccc1	RGS4 pot -9.5 | RGS4 activ val inactive | M3R Ca counter inactive
CNc1nc2ccccc2n1CC(=O)c1ccccc1	none
CCN(CC)CCCOC(=O)C1(c2ccccc2)CCCC1	RGS4 pot -11 | RGS4 activ val 95 | M3R Ca counter 93
CCN(CC)CCC#CC1(O)c2ccccc2-c2ccccc21	none
O=C(CSc1nc2ccccc2[nH]1)Nc1ccc(F)cc1	none
CCC(=O)Nc1nonc1-c1nc2ccccc2n1N(C(=O)CC)C(=O)CC	RGS4 pot -8.6 | RGS4 activ val inactive | M3R Ca counter inactive
COc1cc(O)c(CC=C(C)C)c(O)c1C(=O)CCc1ccc(O)cc1	RGS4 pot -9.3 | RGS4 activ val 91 | M3R Ca counter 76
Cc1cc2ncn(C(=O)c3c(-c4ccccc4)noc3C)c2cc1C	none
Cc1cccc(NC(=O)C2CCN(S(=O)(=O)c3c(C)c(C)cc(C)c3C)CC2)n1	RGS4 pot -11 | RGS4 activ val 90 | M3R Ca counter 64
Cc1ccc(S(=O)(=O)NC(CC(C)C)C(=O)Oc2ccc3c4c(c(=O)oc3c2)CCC4)cc1 (stereo not drawn)	RGS4 pot -9.4 | RGS4 activ val 92 | M3R Ca counter 92
CSC1=NCCN1C(=O)COc1ccc2ccccc2c1	RGS4 pot -9.5 | RGS4 activ val inactive | M3R Ca counter inactive
Cc1ccc(S(=O)(=O)NC2=NCN(CC(=O)O)CN2)cc1	none
COc1ccc(Cn2c(=O)[nH]c3cc(C(=O)NCCc4ccc(S(N)(=O)=O)cc4)ccc3c2=O)cc1	none
COc1cc(C(=O)NCC(=O)OCc2ccccc2Cl)cc(OC)c1OC	none
CN(C(=O)c1ccccc1OCc1ccc(Cl)cc1)c1ccccc1	RGS4 pot -9.2 | RGS4 activ val 92 | M3R Ca counter 93
CCCN1CCN(CC(=O)Nc2nnc(CC)s2)CC1	none
COc1cccc(CN2CCCC(C(=O)Nc3ccc(-c4cscn4)cc3)C2)c1 (stereo not drawn)	RGS4 pot -9.9 | RGS4 activ val 92 | M3R Ca counter 62
O=S(=O)(c1ccc(N2CC=C(c3ccccc3)CC2)nc1)N1CCCC1	RGS4 pot -9.3 | RGS4 activ val 54 | M3R Ca counter inactive
CC(=O)NN1C(=O)/C(=C\c2ccc(Cl)cc2)SC1=S	RGS4 pot -12 | RGS4 activ val inactive | M3R Ca counter inactive
Cc1c(N=Cc2cccnc2)c(=O)n(-c2ccccc2)n1C	none
COc1ccccc1C(CNc1ncnc2sc(C)c(C)c12)N(C)C (stereo not drawn)	RGS4 pot -11 | RGS4 activ val 80 | M3R Ca counter 42
CCOc1ccc(CCNc2nc3ccccc3n3cnnc23)cc1OCC	none
O=S(=O)(NCCN1CCCC1)c1ccc(Br)cc1	none
CCOC(=O)C1=NN(c2ccccc2)C2=NC(C)=C(C(=O)OC)C(c3ccc(C)cc3)N12 (stereo not drawn)	none
Cc1nn(Cc2ccc(C(=O)NN)o2)c(C)c1Cl	none
N#Cc1ccccc1Sc1ccccc1C(=O)NCC(c1ccco1)N1CCCC1 (stereo not drawn)	RGS4 pot -7.9 | RGS4 activ val 65 | M3R Ca counter 29
O=S(=O)(c1ccc(Br)s1)N1CCN(Cc2ccc3c(c2)OCO3)CC1	RGS4 pot -9.3 | RGS4 activ val 90 | M3R Ca counter 86
COc1cc2c(cc1OC)-c1cc(Nc3cccc(F)c3)nc(=O)n1CC2	none (no result: MrgX1 allo act, MrgX1 antag, MrgX1 agonist)
Cc1cc(N2CCCCC2)n2ncc(-c3ccc(Cl)cc3)c2n1	none
Nc1c(C(=O)Nc2ccccc2F)sc2nc(-c3cccnc3)ccc12	none
CN1C2CCC1CC(NC(=O)CSc1ccc(Cl)cc1)C2 (stereo not drawn)	RGS4 pot -9 | RGS4 activ val 59 | M3R Ca counter inactive
CCc1noc(C)c1C(=O)NC1CCCc2c1cnn2-c1ccc(C(C)(C)C)cc1 (stereo not drawn)	none
COc1ccc(Cl)cc1NC(=O)C1CCN(C(=O)C2CC(=O)N(c3ccc(C)cc3)C2)CC1 (stereo not drawn)	none
CN(C)C(C)(C)/C=C/C(O)(c1ccccc1)c1ccccc1	RGS4 pot -8.7 | RGS4 activ val 88 | M3R Ca counter 64
CCN(CC)c1ccc(N=C2C(=O)Nc3ccccc32)cc1	RGS4 pot -11 | RGS4 activ val 84 | M3R Ca counter 39
CCCNC(C)C(=O)Nc1c(C)csc1C(=O)OC (stereo not drawn)	none (no result: RGS4 pot, RGS4 inh)
O=C(Nc1ccc(Cl)cc1)OCc1cc(-c2ccccc2Cl)on1	none
Cc1ccc(NC(=O)CN2C(=O)S/C(=C/c3ccc(-c4cc(C(=O)O)ccc4C)o3)C2=O)cc1C	none
Cc1cccc(NS(=O)(=O)c2ccc3c(c2)NC(=O)CO3)c1C	none
CCOC(=O)COc1nc(-c2ccccc2)cc(-c2ccco2)c1C#N	RGS4 pot -7.7 | RGS4 activ val 88 | M3R Ca counter 54
COc1ccc(C(O)(CCN2CCCCC2)C2CCCCC2)cc1 (stereo not drawn)	RGS4 pot -10 | RGS4 activ val 92 | M3R Ca counter 95
CCn1cc(CN2CCC(n3nccc3NC(=O)c3ccc(OC)cc3)CC2)cn1	RGS4 pot -7.7 | RGS4 activ val 66 | M3R Ca counter 84
COc1ccc(NC(=O)C(OC(=O)c2cnccn2)c2ccccc2)cc1Cl (stereo not drawn)	none
Cc1c(C(=O)OCC(C)(C)CN(C)C)oc2ccccc12	none
Cc1cccnc1NC(=O)C1CCC1	none
